Compound activity: PubChem, several laboratories
FXN GAA850 act – activators of GAA850 frataxin (FXN) promoter | HEK293 lucGAA850 FXN promoter luciferase reporter, 24 h; percent of 10 µM SAHA response | activation, % at 6 µM | 360,000 tested, 0.56% active | AID 540364;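 active = activation above the average of all compounds screened plus 3 SD, cutoff fixed separately per campaign, cut at about 7.5% in these data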
SENP1 inh – SENP1 (human) catalytic domain inhibition; Q9P0U3; recombinant SENP1 catalytic domain, CyPet-SUMO1-YPet FRET cleavage; inhibition, % at 10 µM; 360,000 tested, 0.21% active;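 active = inhibition at least 30% at 10 µM, raw YFP signal under a set limit, fluorescence ratio 0.5 to 1.5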
Target sequence (Q9P0U3 419-644 limits assumed): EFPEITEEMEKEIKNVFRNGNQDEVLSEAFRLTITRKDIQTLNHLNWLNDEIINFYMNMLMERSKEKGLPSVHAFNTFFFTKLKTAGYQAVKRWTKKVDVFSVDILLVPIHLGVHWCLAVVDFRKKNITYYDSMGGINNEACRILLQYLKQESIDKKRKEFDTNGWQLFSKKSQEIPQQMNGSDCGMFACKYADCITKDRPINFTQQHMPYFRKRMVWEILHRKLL
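system = hSENP1 catalytic domain, recombinant | reagent = SFCypet-SUMO1-SFYpet substrate at 25 nM | doses = one dose per compound, 10 µM, 0.5% DMSO | incubation = enzyme reaction for 50 min at room temperature, dark | measured by = FRET, CFP and YFP emission | controls = no-enzyme low, enzyme-DMSO high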
HDAC3 inhib – human HDAC3 inhibition. 320,000 tested, 0.15% active. recombinant HDAC3, fluorogenic peptide/trypsin coupled, fluorescence. inhibition, % at 8.3 µM; in the data active = inhibition above about 26%, passing the limit was not always enough
CTSL1 counter – counter-screen for PFM18AAP inhibitors: inhibitors of F. hepatica cathepsin L1; recombinant F. hepatica cathepsin L1, Z-Leu-Arg-MCA fluorescence; inhibition, % at 5.96 µM; 300,000 tested, 0.49% active;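 active = inhibition above the mean of all tested compounds plus 3 SD, set per screening campaign, cut at about 17% in these data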
M18AAP inhibitor – PfM18AAP enzyme inhibition. recombinant PfM18AAP, H-Glu-NHMec fluorogenic cleavage. inhibition, % at 7.35 µM. 290,000 tested, 1.2% active. AID 1822;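 active = inhibition above the campaign mean inhibition over all tested compounds plus 3 SD, cut at about 28% in these data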
AHR activator – activators of human aryl hydrocarbon receptor. P35869. AHR-responsive luciferase reporter cells, luminescence. activation, % at 5 µM. 320,000 tested, 2.5% active. AID 2796; in the data active = activation above about 47%
A number is an active result; i = inactive; ? = inconclusive; nt = no result shown. This is a sample that favours compounds with a hit; in the whole collection about 4.2% have one here.

SMILES	FXN GAA850 act	SENP1 inh	HDAC3 inhib	CTSL1 counter	M18AAP inhibitor	AHR activator
Cc1cc(N2CCN(c3ccc(F)cc3)CC2)nc2cc(O)ccc12	i	i	i	i	i	97.5
COc1ccc2sc(-c3ccccc3OC)c(C#CCCO)c2c1	i	i	i	nt	nt	74.4
CCSc1nc2c([nH]c3ccccc32)c(=O)n1C	i	i	i	i	i	i
Cc1ccccc1/C=C/c1nc2ccccc2c(=O)[nH]1	i	i	nt	i	i	70
CCNC(=S)N/N=C(\C)c1ccc(N2CCOCC2)cc1	i	i	i	i	29.4	i
NC(CO)C(=O)NNCc1ccc(O)c(O)c1O (centres undefined)	i	i	i	i	29	i
O=C1NC(c2ccccc2)Nc2c1sc(=S)n2-c1ccccc1 (centres undefined)	i	i	i	i	i	i
CCC1(C)Cc2c(sc3nc(NN)n(C)c(=O)c23)CO1 (centres undefined)	i	i	i	i	i	62.4
C/C(=N\NC(=O)c1sccc1-n1cccc1)c1cccs1	i	i	i	i	i	78.1
Cc1cc(NC(=O)OC2CCCCC2)ccc1[N+](=O)[O-]	i	i	i	i	i	i
Cc1sc2nc(CSCC(=O)Nc3c(F)cccc3F)[nH]c(=O)c2c1C	i	i	i	i	nt	i
COc1ccc(Cl)cc1NC(=O)CN(C)C(=O)c1sccc1-c1ccccc1	i	i	i	nt	nt	55
O=[N+]([O-])c1cccc(/C=N/Nc2nc(C(Cl)(Cl)Cl)nc3ccccc23)c1	i	i	i	i	i	54
CCCCNC(=O)OC(C)CNC(=O)Oc1cccc(C)c1 (centres undefined)	i	i	i	26	i	i
COc1ccccc1NC(=O)c1cc2ccccc2nc1C	i	i	i	i	i	57.4
COc1ccc2c(C)cc(N3CCN(c4ccc(F)cc4)CC3)nc2c1	i	i	i	i	i	69.1
O=C1c2ccccc2C(c2nnnn2Cc2ccccc2)N1Cc1cccs1 (centres undefined)	nt	i	nt	nt	nt	nt
Cc1cc(C)nc(N/N=C/c2ccccc2)n1	i	i	i	i	i	i
COc1ccccc1/C=C/C(=O)Nc1nc(N)n(-c2ccccc2)n1	i	i	i	i	i	78
COC(=O)[C@@]12C[C@@H](CC(=O)NCCc3ccccc3OC)C(=O)N(Cc3ccccc3)C1=CCC(C)(C)C2	nt	i	nt	nt	nt	nt
CC(C)C(=O)N1CCN(c2ccc(NC(=O)c3ccc([N+](=O)[O-])o3)cc2Cl)CC1	i	i	nt	nt	i	nt
Oc1ccc(-c2nccc(-c3cccs3)n2)cc1	i	i	?	i	i	69.8
COc1ccc(Cl)cc1NC(=O)C[n+]1cccc(C)c1	i	i	i	i	i	i
COc1cc(/C=N/Nc2nc(N3CCCC3)nc(N3CCCC3)n2)ccc1O	i	i	37.8	i	i	i
COc1cc(OC)cc(C(=O)NCc2cccnc2)c1	i	i	i	18.5	i	i
SMILES	FXN GAA850 act	SENP1 inh	HDAC3 inhib	CTSL1 counter	M18AAP inhibitor	AHR activator
CCOc1ccc(N2C(=O)CC(C(C)c3ccccc3)C2=O)cc1 (centres undefined)	i	i	i	i	i	i
Cc1ccc(CC(C)(O)CC(C)(O)Cc2ccc(C)cc2)cc1 (centres undefined)	i	i	nt	nt	nt	nt
CC(C)CC(NC(=O)C1CCC(C)CC1)C(=O)NCCN1CCOCC1 (centres undefined)	i	i	i	60	i	i
Cc1ccccc1NC(=S)c1nc2ccccc2[nH]1	i	i	i	i	i	47.0
COc1ccc(OC)c2c1sc(=NC(=O)c1ccco1)n2C	i	i	nt	i	i	51.4
O=c1cc(-c2ccc(O)c(O)c2)oc2cc(O[C@@H]3O[C@H](CO)[C@@H](O)[C@H](O)[C@H]3O)cc(O)c12	i	34	i	nt	nt	i
COc1cc(/C=N\Nc2nc3ccccc3o2)cc(OC)c1OC	i	i	i	i	i	i
COc1cc(OC)c(OC)cc1/C=N/Nc1nc2ccccc2[nH]1	i	i	i	i	i	54
Cc1cc2n(n1)C(c1sccc1C)Nc1ccccc1-2 (centres undefined)	i	i	i	i	i	i
COC[C@@H]1CCCN1[C@H]1CS(=O)(=O)N[C@@H]1COCc1ccccc1	nt	i	nt	nt	nt	nt
CC(C)=CCOc1ccc2ccc(=O)oc2c1	i	i	i	i	i	i
NC(=O)SCC(=O)Nc1cccc(Cl)c1	i	i	39.1	i	i	i
O=C(CSc1ccc(-c2ccc(Cl)cc2)nn1)N1CCCc2ccccc21	i	i	nt	i	i	i
Nc1c(-c2cccs2)cnc2c(-c3ccc(F)cc3)cnn12	i	i	i	i	i	i
C(=NN1CCCCCC1)c1ccc2c(c1)OCO2	i	i	nt	nt	nt	nt
COc1ccc(Cl)cc1Nc1nc(C)cc(C)c1C(N)=O	i	i	i	i	i	59
COc1ccccc1NC(=O)c1csc2c1CCC(C)C2 (centres undefined)	i	i	i	i	i	54.9
Cc1nc2ccc(S(=O)(=O)Nc3cc(-c4nc5cccnc5s4)ccc3C)cc2s1	i	i	nt	i	i	53
CCc1cc2ccc(C)cc2nc1SCC(=O)N1CCN(C(=O)c2ccco2)CC1	i	i	i	i	i	51.9
CC(=O)N(CCc1ccccc1)Cc1cc2cc(C)ccc2[nH]c1=O	i	i	i	i	i	54
CC(=O)NC1C(=O)N(CCN2CCOCC2)c2ccc(C)cc21 (centres undefined)	i	i	i	i	48	i
Cn1c(Cc2ccccc2)[n+](C)c2ccccc21	i	i	i	i	i	i
Nc1c2c(nc3ccc(Br)cc13)N(C1CCCCC1)CC2	nt	nt	i	i	i	52.2
O=C1c2ccccc2NC(c2ccco2)N1/N=C/c1ccco1 (centres undefined)	i	i	i	i	i	i
COc1nc(C)ccc1-c1noc(-c2cccs2)n1	i	i	i	i	i	i
SMILES	FXN GAA850 act	SENP1 inh	HDAC3 inhib	CTSL1 counter	M18AAP inhibitor	AHR activator
CCSC(=O)N1c2ccc(OC)cc2C=CC1C#N (centres undefined)	i	i	nt	nt	nt	nt
O=C(CSc1ccc(-c2cccnc2)nn1)Nc1ccc(F)c(F)c1	i	i	i	i	i	i
COc1ccc(/C=N/NC(=O)c2ccc(COc3ccccc3Cl)o2)cc1	i	i	i	i	i	62
CN(C(=O)COC(=O)C1CCN(S(=O)(=O)c2c(Cl)cccc2Cl)CC1)C1CCCCC1	i	i	i	i	nt	i
COc1ccc(-n2c(=S)[nH]c3cc(C(=O)NCc4ccco4)ccc3c2=O)c(OC)c1	i	i	i	18.6	i	i
CCOc1ccc(NC(=O)c2cc([N+](=O)[O-])ccc2N2CCOCC2)cc1	i	i	i	i	nt	74
O=C(Cn1cc([N+](=O)[O-])ccc1=O)NCC(=O)Nc1ccc(F)c(F)c1F	i	i	i	nt	nt	i
Cc1ccc(C(=O)N/N=C(/CC(=O)c2cccs2)C(F)(F)F)cc1	i	i	i	i	i	61.6
